Shown are actives, neighbours in structure and some others; about 0.9% of the full set was active somewhere.
RGS8-Gao: modulates binding of RGS8 to human Galphao; response (percent of control binding), % at 10 µM; hit rate 0.34% among 220,000; AID 1423; multiplexed bead flow cytometry; actives lie on both sides; P09471; in the data active = response below about 60% or above about 140%; inactive = in between;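 note: Galphao activated as the GDP aluminium fluoride complex binding bead-coupled RGS8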
ABCG2 inh: blocks JC-1 efflux by human ABCG2 transporter; inhibition, % at 6.6 µM; IgMXP3 cells, flow cytometry; hit rate 0.1% among 190,000;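 active = inhibition above 80%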
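Incubation: cells with compound and JC-1, 10 min at 25 °C, rotating, no wash / Test system: IgMXP3 (ABCG2) plus far-red-tagged CCRF-Adr (ABCB1) cells / Compound dosing: one concentration, 6.6 µM final / Also added: JC-1 fluorescent substrate / Evaluation: efflux inhibition in percent versus controls / Detection: flow cytometry, 530 nm JC-1 signal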
RGS16-Gao: regulators of human RGS16-Galphao interaction; AID 1441; bead-based flow cytometry RGS16-Galphao binding, fluorescence; actives lie on both sides; hit rate 0.38% among 220,000; binding response (% of control), % at 10 µM;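 note: Galphao activated by GDP with aluminum fluoride before binding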
Target sequence (O15492 whole entry, looked up): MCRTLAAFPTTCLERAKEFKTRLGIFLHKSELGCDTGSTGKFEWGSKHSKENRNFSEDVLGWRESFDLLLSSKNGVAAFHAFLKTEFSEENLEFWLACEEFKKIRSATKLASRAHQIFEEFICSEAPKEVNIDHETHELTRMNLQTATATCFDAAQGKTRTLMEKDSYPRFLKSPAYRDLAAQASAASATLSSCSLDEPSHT
Target sequence (P09471 whole entry, looked up): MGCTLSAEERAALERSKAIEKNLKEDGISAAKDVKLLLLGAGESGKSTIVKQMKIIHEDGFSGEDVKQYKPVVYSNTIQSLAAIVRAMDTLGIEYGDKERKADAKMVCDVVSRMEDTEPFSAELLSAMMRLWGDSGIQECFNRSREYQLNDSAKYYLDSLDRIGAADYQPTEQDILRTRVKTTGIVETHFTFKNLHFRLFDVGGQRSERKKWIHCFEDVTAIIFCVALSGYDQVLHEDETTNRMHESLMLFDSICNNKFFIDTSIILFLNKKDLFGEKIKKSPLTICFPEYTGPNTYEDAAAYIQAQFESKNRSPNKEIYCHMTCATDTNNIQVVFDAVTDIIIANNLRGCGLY
RGS7-Gao reg: modulates binding of RGS7 to human Galphao; P09471; Multiplexed bead flow cytometry; actives lie on both sides; binding response (% of control), % at 10 µM; hit rate 0.35% among 220,000; in the data active = binding response below about 49% or above about 150%; inconclusive = no clear call, values can overlap the other calls; inactive = in between;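 note: fluorescent Galphao held in activated GDP-AlF4 state binding bead-coupled RGS7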
RGS4-Gao reg: human RGS4-Galphao interaction regulation. binding response (% of control), % at 10 µM. AID 1415. hit rate 0.33% among 220,000. Multiplexed bead flow cytometry, RGS4-Galphao binding; actives lie on both sides. P09471; in the data active = binding response below about 49% or above about 150%; inactive = in between;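 note: fluorescent Galphao activated with aluminum fluoride binding bead-coupled RGS4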
ABCB1 block: inhibitors of human ABCB1 transporter, ABCG2 counter-screen; P08183; CCRF-Adr cells, JC-1 efflux, flow cytometry; inhibition, % at 6.6 µM; hit rate 0.067% among 190,000; AID 1326; in the data active = inhibition above about 40%;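 note: higher value means more JC-1 retained so stronger ABCB1 efflux block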
RGS-Gao: RGS4-Galphao interaction regulator (human); shares compounds with RGS16-Gao; multiplexed bead flow cytometry, RGS–Galpha-o binding; RGS4–Galpha-o binding response, % at 10 µM; hit rate 99% among 1,600; AID 1504;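 note: fluorescently labeled Galpha-o bound to GDP with aluminium fluoride binding biotinylated RGS beads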
Biotin-avidin: interferes with biotinylated probe binding to avidin beads; shares compounds with RGS16-Gao; streptavidin beads, fluorescein-biotin binding, flow cytometry; 1,700 tested, under 10 active; inhibition, % at 10 µM;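 active = inhibition above 50%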;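 note: median green fluorescence of gated singlet beads compared with DMSO control wells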
RGS8-Gao single: confirmation of regulators of human RGS8-Galphao interaction. shares compounds with RGS16-Gao. bead-based flow cytometry RGS8-Galphao binding, fluorescence; actives lie on both sides. binding response (% of control), % at 10 µM. hit rate 3% among 1,700. AID 1836; in the data active = binding response below about 72% or above about 130%; inactive = in between;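 note: Galphao activated as GDP AlF4 complex before binding bead RGS8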
RGS7-Gao confirm: confirmation of regulators of human RGS7-Galphao interaction. shares compounds with RGS16-Gao. bead-based flow cytometry RGS7-Galphao binding; actives lie on both sides. response (percent of control binding), % at 10 µM. hit rate 7.8% among 1,700; in the data active = response below about 75% or above about 130%; inactive = in between;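 note: fluorescent Galphao activated with GDP and aluminum fluoride binding bead-coupled RGS7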
RGS16-Gao single: RGS16-Galphao interaction regulation, single point confirmation; bead-based flow cytometry, RGS16-Galphao binding; actives lie on both sides; response (% of control binding), % at 10 µM; AID 1838; shares compounds with RGS16-Gao; hit rate 4% among 1,700; in the data active = response below about 74% or above about 130%; inactive = in between;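 note: Galphao activated as the GDP aluminium fluoride complex binding bead-coupled RGS16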
RGS4-Gao confirm: RGS4-Galphao interaction regulation, single point confirmation; shares compounds with RGS16-Gao; binding response (% of control), % at 10 µM; AID 1840; RGS4-Galphao binding, multiplexed bead flow cytometry; actives lie on both sides; hit rate 4% among 1,700; in the data active = binding response below about 74% or above about 130%; inactive = in between
RGS19-Gao conf: confirmation of regulators of human RGS19-Galphao interaction | response (percent of control binding), % at 10 µM | AID 1841 | hit rate 5% among 1,700 | shares compounds with RGS16-Gao | bead-based flow cytometry RGS19-Galphao binding; actives lie on both sides; in the data active = response below about 50% or above about 160%; inactive = in between
Large screens that a line does not name were inactive (follow-up assays come after a bar, where shown); [ ] = another dose, or the depositor's remark. Unless noted, the rule behind the calls is not given here.

COc1ccc2c(c1)c1ncn(CCc3ccccc3)c(=O)c1n2C	none
Cn1c(C(=O)NCc2ccccc2)cc2oc3ccccc3c21	none (no result: RGS16-Gao) | Biotin-avidin inactive | RGS8-Gao single inactive | RGS7-Gao confirm inactive | RGS16-Gao single inactive | RGS4-Gao confirm inactive | RGS19-Gao conf inactive
N#CCCN/N=C(/Cc1nc2ccccc2[nH]1)c1cccc(Cl)c1	RGS8-Gao 169[activator], RGS16-Gao 224[activator], RGS7-Gao reg 198[activator], RGS4-Gao reg 247[activator] | Biotin-avidin inactive | RGS8-Gao single inactive | RGS7-Gao confirm inactive | RGS16-Gao single inactive | RGS4-Gao confirm inactive | RGS19-Gao conf inactive
Cc1ccc(N2C(=O)c3cccc4c(Oc5ccccc5[N+](=O)[O-])ccc(c34)C2=O)c(C)c1	RGS16-Gao 235.0[activator] | RGS-Gao 121.5 | Biotin-avidin inactive | RGS8-Gao single inactive | RGS7-Gao confirm inactive | RGS16-Gao single inactive | RGS4-Gao confirm inactive | RGS19-Gao conf inactive
CCN1CCN(C(=S)c2ccc(OCC(=O)N3CCOCC3)cc2)CC1	RGS8-Gao 17, RGS16-Gao 5.2, RGS7-Gao reg 8.8, RGS4-Gao reg 8.1 | Biotin-avidin inactive | RGS8-Gao single inactive | RGS7-Gao confirm inactive | RGS16-Gao single inactive | RGS4-Gao confirm inactive | RGS19-Gao conf inactive
CN1CCN(c2nc3c(c(=O)n(C)c(=O)n3C)n2CC(=O)C23CC4CC(CC(C4)C2)C3)CC1	RGS4-Gao reg 156.9[activator] | Biotin-avidin inactive | RGS8-Gao single inactive | RGS7-Gao confirm inactive | RGS16-Gao single inactive | RGS4-Gao confirm inactive | RGS19-Gao conf inactive
COCCCNC(=O)c1ccc(CS(=O)(=O)c2ccc(OC)cc2)o1	none
Cn1c(CSCc2ccc(Cl)cc2)nnc1SCC(=O)Nc1nc2ccccc2s1	none (no result: RGS8-Gao, RGS16-Gao, RGS7-Gao reg, RGS4-Gao reg) | Biotin-avidin inactive | RGS8-Gao single inactive | RGS7-Gao confirm inactive | RGS16-Gao single inactive | RGS4-Gao confirm inactive | RGS19-Gao conf inactive
CC(C(=O)Nc1ccccc1-c1ccccc1)N(C)Cc1nc2ccccc2c(=O)[nH]1 (configuration not stated)	none
Cc1cc(C)c2c(CC(=O)Nc3nccs3)coc2c1	none
CC1C(=O)CC(c2ccccc2)NC1c1ccccc1 (configuration not stated)	RGS16-Gao 407[activator] | RGS-Gao 117 | Biotin-avidin inactive | RGS8-Gao single inactive | RGS7-Gao confirm inactive | RGS16-Gao single inactive | RGS4-Gao confirm inactive | RGS19-Gao conf inactive
O=C(O)c1ccccc1S(=O)(=O)NCC(O)COC1CCCCC1 (configuration not stated)	none
Cc1ccc(C(=O)NCC(=O)NCC(=O)OCc2ccc(F)cc2)cc1	none
COc1ccc2c(Cl)c(C(=O)N/N=C3\CCCC(=O)C3)sc2c1	RGS7-Gao reg inconclusive
CN(C)c1cccc(C(=O)Nc2cc(C(F)(F)F)ccc2-n2cnc3ccccc32)c1	RGS16-Gao 197[activator] | RGS-Gao 106 | Biotin-avidin inactive | RGS8-Gao single inactive | RGS7-Gao confirm inactive | RGS16-Gao single inactive | RGS4-Gao confirm inactive | RGS19-Gao conf inactive
Cc1ccc(NC(=O)Cn2sc3nc(C)cc(C)c3c2=O)c(Cl)c1	RGS16-Gao 16.2, RGS7-Gao reg inconclusive (no result: ABCG2 inh, ABCB1 block) | RGS-Gao 88.2 | Biotin-avidin inactive | RGS8-Gao single 65.0 | RGS7-Gao confirm inactive | RGS16-Gao single 21.6 | RGS4-Gao confirm inactive | RGS19-Gao conf 17.9
CC1CCCN(S(=O)(=O)c2ccc(NC(=O)CN3CCN(C)CC3)cc2)C1 (configuration not stated)	none
CC(=O)Nc1ccc(C(=O)Nc2cc(C(F)(F)F)ccc2-n2cnc3ccccc32)cc1	none
O=C(N1CCN(Cc2ccccc2)CC1)C12CC3CC(CC(C3)C1)C2	none (no result: RGS8-Gao, RGS16-Gao, RGS7-Gao reg, RGS4-Gao reg) | Biotin-avidin inactive | RGS8-Gao single inactive | RGS7-Gao confirm inactive | RGS16-Gao single inactive | RGS4-Gao confirm inactive | RGS19-Gao conf inactive
O=C1C(C=NCc2ccncc2)=C(O)c2ccccc21	none
